Experimental data from article PMC3582904 (International Journal of Oncology, 2012).
Where two headings read alike, the source gives them in different places. Marks after values point to notes of the source that are not given here.

Assays:
[1] = test system: MSTO211H cells; assay: WST-1 cell proliferation assay, MSTO211H; format: cell-based, human; settings: read-out: IC50 against MSTO211H cells, 72 h
Summary of the method: (§1)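 Cells at 1×10^4 per well in RPMI-1640/10% FBS were exposed for 72 h to test compound at 20 to 200 μM, with DMSO final 1.0%. Vehicle controls received matching DMSO. WST-1 reagent was then added, and absorbance was read at 450 nm against a 690 nm reference. IC50 was taken from the dose-response; means ± SD.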

[2] = test system: MSTO211H cells; assay: Cell cycle analysis; format: cell-based, human; settings: 24 h; for percentage of cells in sub-G1 phase compared to control: 80 μM each agent; for G1-phase population compared to control: 80 μM, P<0.05
Summary of the method: (§2)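 Cells grown in RPMI-1640 with 10% FBS at 37°C and 5% CO2 were exposed to 80 μM MEK inhibitor, 80 μM PI3K inhibitor or both for 24 h (DMSO final 1.0%). They were then trypsinized, and nuclei were stained with propidium iodide (CycleTest Plus kit). Phase profiles came from FACScan flow cytometry. Three independent runs; means ± SD, ANOVA with Dunnett's test.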

[3] = test system: EHMES-10 cells; assay: Orthotopic implantation model, EHMES-10 cells in SCID mice; format: in vivo; settings: for survival time compared to control group: P<0.01; for Pleural effusion Incidence / Thoracic tumor Incidence: day 30; for Pleural effusion Volume / Thoracic tumor Weight: day 30, median (range)
Summary of the method: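 Male SCID mice aged 6–8 weeks received 3×10^6 EHMES-10 cells in PBS into the thoracic cavity. On day 7 they were randomized, […], to vehicle (40% DMSO in PBS), MEK inhibitor (20, 30, 40 mg/kg), PI3K inhibitor (12.5, 25, 50 mg/kg) or 30 + 25 mg/kg combined, given i.p. twice weekly. Mice were killed on day 30; tumor weighed, effusion volume measured. Medians (ranges), Mann-Whitney; survival by Kaplan-Meier/log-rank.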

[4] = test system: EHMES-10 cells; assay: WST-1 cell proliferation assay, EHMES-10; format: cell-based, human; settings: read-out: IC50 against EHMES-10 cells, 72 h
Summary of the method: as §1

[5] = test system: MSTO211H cells; assay: Western blot analysis of cultured MSTO211H cells; format: cell-based, human; settings: 80 μM, 24 h
Summary of the method: (§3)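 Cultured cells received 80 μM MEK inhibitor and/or 80 μM PI3K inhibitor for 24 h. Lysates were cleared at 15,000 × g, 15 min, 4°C, resolved on 7.5–15% gels, transferred to nitrocellulose and immunoblotted; three independent experiments.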

[6] = test system: EHMES-10 cells; format: in vivo, SCID mice; settings: thoracic tumors, day 30; for expression of p27kip1 and 89 kDa cleaved PARP (western blot of tumors): 30 mg/kg U0126, 25 mg/kg LY294002 or combination
Summary of the method: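 Thoracic tumors were excised on day 30 from SCID mice given i.p. test compounds twice weekly in 40% DMSO/PBS. Paraffin sections were immunostained for phospho-ERK1/2, phospho-Akt and p27kip1 (Envision method, Fuchsin+ chromogen). Tumor homogenates were lysed in Tris/NaCl/Triton/NaF/Na3VO4 buffer, cleared at 15,000 × g, separated on 7.5–15% gels and immunoblotted.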

[7] = Side effects in EHMES-10 cell-bearing SCID mice; format: in vivo; settings: day 30, median (range)
[8] = test system: EHMES-10 cells; assay: Cell cycle analysis; format: cell-based, human; settings: 24 h; for percentage of cells in sub-G1 phase compared to control: EHMES-10, 80 μM each agent; for G1-phase population compared to control: EHMES-10, 80 μM, P<0.05
Summary of the method: as §2

[9] = test system: EHMES-10 cells; assay: DNA fragmentation assay; format: cell-based, human; settings: EHMES-10, single agent, 24 h, dose-dependent
Summary of the method: (§4)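 Apoptosis was scored after 24 h exposure to either MEK or PI3K inhibitor or their combination, in RPMI-1640/10% FBS with DMSO final 1.0%. Cytoplasmic histone-associated DNA fragments were quantified with the Cell Death Detection ELISA kit. Means ± SD, ANOVA with Dunnett's test.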

[10] = test system: EHMES-10 cells; assay: Western blot analysis of cultured EHMES-10 cells; format: cell-based, human; settings: EHMES-10, 80 μM, 24 h
Summary of the method: as §3

[11] = test system: MSTO211H cells; assay: DNA fragmentation assay; format: cell-based, human; settings: single agent, 24 h, dose-dependent
Summary of the method: as §4

[12] = cited from earlier work
[13] = patients with advanced non-small cell lung, breast, colon, and pancreatic cancers; diarrhea, nausea, asthenia, rash, anorexia; cited from earlier work
[14] = 30 mg/kg U0126, alone or with 25 mg/kg LY294002
[15] = 25 mg/kg LY294002, alone or with 30 mg/kg U0126

N#CC(=C(/N)Sc1ccccc1N)/C(C#N)=C(/N)Sc1ccccc1N [U0126]
IC50 ([1]; WST-1 assay): 39 µM | percentage of cells in sub-G1 phase compared to control [2]: significantly increased | G1-phase population compared to control [2]: significantly increased | survival time compared to control group ([3]; 30 mg/kg i.p. twice a week): significantly prolonged | Pleural effusion Incidence ([3]; 30 mg/kg i.p. twice/week): 1/5 | Thoracic tumor Incidence ([3]; 30 mg/kg i.p. twice/week): 4/5 | Pleural effusion Volume ([3]; 30 mg/kg i.p. twice/week): 0 (0–100)^a μl | Thoracic tumor Weight ([3]; 30 mg/kg i.p. twice/week): 31.3 (0–59.2)^a mg | survival time compared to control group ([3]; 40 mg/kg i.p. twice a week): significantly prolonged | Pleural effusion Incidence ([3]; 40 mg/kg i.p. twice/week): 0/5 | Thoracic tumor Incidence ([3]; 40 mg/kg i.p. twice/week): 3/5 | Pleural effusion Volume ([3]; 40 mg/kg i.p. twice/week): 0 (−)^a μl | Thoracic tumor Weight ([3]; 40 mg/kg i.p. twice/week): 14.6 (0–191.3)^a mg | IC50 ([4]; WST-1 assay): 66.8 µM | cyclin D1 expression [5]: decrease | level of 89 kDa cleaved PARP [5]: increased | levels of phospho-Bad and procaspase 3 [5]: decreased | expression of p27kip1 and 89 kDa cleaved PARP (western blot of tumors) [6]: increased | ERK1/2 phosphorylation (western blot of tumors) [6, 14]: inhibited | phospho-ERK1/2-positive tumor cells (immunohistochemistry) [6, 14]: reduced | ALT ([7]; 30 mg/kg i.p. twice/week): 30 (20–60) IU/l | AST ([7]; 30 mg/kg i.p. twice/week): 48 (44–64) IU/l | BUN ([7]; 30 mg/kg i.p. twice/week): 22.2 (15.4–24.0) mg/dl | Cre ([7]; 30 mg/kg i.p. twice/week): 0.10 (0.08–0.15) mg/dl | TP (serum total protein) ([7]; 30 mg/kg i.p. twice/week): 4.3 (4.0–5.0) g/dl | Weight (body weight) ([7]; 30 mg/kg i.p. twice/week): 24.1 (23.5–27.2) g | ALT ([7]; 40 mg/kg i.p. twice/week): 45 (31–80) IU/l | AST ([7]; 40 mg/kg i.p. twice/week): 75 (53–111) IU/l | BUN ([7]; 40 mg/kg i.p. twice/week): 19.1 (15.3–22.1) mg/dl | Cre ([7]; 40 mg/kg i.p. twice/week): 0.07 (0.05–0.12)^a mg/dl | TP (serum total protein) ([7]; 40 mg/kg i.p. twice/week): 5.0 (4.4–6.6) g/dl | Weight (body weight) ([7]; 40 mg/kg i.p. twice/week): 24.9 (23.3–25.9) g | percentage of cells in sub-G1 phase compared to control [8]: significantly increased | G1-phase population compared to control [8]: significantly increased | apoptosis by DNA fragmentation analysis [9]: induced apoptosis | HIF1α and VEGF expression [10]: decreased | cyclin D1 expression [10]: decrease | level of 89 kDa cleaved PARP [10]: increased | levels of phospho-Bad and procaspase 3 [10]: decreased | phosphorylation of ERK1/2 and p90RSK [10]: blocked | apoptosis by DNA fragmentation analysis [11]: induced apoptosis

O=c1cc(N2CCOCC2)oc2c(-c3ccccc3)cccc12 [LY294002]
IC50 ([1]; Homo sapiens, MSTO-211H): 29.9 µM | percentage of cells in sub-G1 phase compared to control [2]: significantly increased | G1-phase population compared to control [2]: significantly increased | Pleural effusion Incidence ([3]; 25 mg/kg i.p. twice/week): 1/5 | Thoracic tumor Incidence ([3]; 25 mg/kg i.p. twice/week): 3/5 | Pleural effusion Volume ([3]; 25 mg/kg i.p. twice/week): 0 (0–10)^a μl | Thoracic tumor Weight ([3]; 25 mg/kg i.p. twice/week): 69.1 (0–481.6)^a mg | survival time compared to control group ([3]; 50 mg/kg i.p. twice a week): significantly prolonged | Pleural effusion Incidence ([3]; 50 mg/kg i.p. twice/week): 0/5 | Thoracic tumor Incidence ([3]; 50 mg/kg i.p. twice/week): 2/5 | Pleural effusion Volume ([3]; 50 mg/kg i.p. twice/week): 0 (−)^a μl | Thoracic tumor Weight ([3]; 50 mg/kg i.p. twice/week): 0 (0–41)^a mg | IC50 ([4]; Homo sapiens): 20.7 µM | level of 89 kDa cleaved PARP [5]: increased | levels of phospho-Bad and procaspase 3 [5]: decreased | Akt phosphorylation (western blot of tumors) [6, 15]: inhibited | phospho-Akt-positive tumor cells (immunohistochemistry) [6, 15]: reduced | expression of p27kip1 and 89 kDa cleaved PARP (western blot of tumors) [6]: increased | side effects ([12]; administration reduced to three days per week): side effects were not shown | side effects ([12]; daily intraperitoneal 100 mg/kg, mice with ovarian cancer): body weight loss and dry skin | ALT ([7]; 25 mg/kg i.p. twice/week): 19 (15–72) IU/l | AST ([7]; 25 mg/kg i.p. twice/week): 46 (37–117) IU/l | BUN ([7]; 25 mg/kg i.p. twice/week): 20.2 (17.9–23.0) mg/dl | Cre ([7]; 25 mg/kg i.p. twice/week): 0.11 (0.06–0.20) mg/dl | TP (serum total protein) ([7]; 25 mg/kg i.p. twice/week): 4.3 (3.9–5.6) g/dl | Weight (body weight) ([7]; 25 mg/kg i.p. twice/week): 25.4 (24.4–26.3) g | ALT ([7]; 50 mg/kg i.p. twice/week): 25 (16–42) IU/l | AST ([7]; 50 mg/kg i.p. twice/week): 51 (46–92) IU/l | BUN ([7]; 50 mg/kg i.p. twice/week): 21.0 (16.4–23.2) mg/dl | Cre ([7]; 50 mg/kg i.p. twice/week): 0.09 (0.07–0.12)^a mg/dl | TP (serum total protein) ([7]; 50 mg/kg i.p. twice/week): 4.4 (3.9–5.6) g/dl | Weight (body weight) ([7]; 50 mg/kg i.p. twice/week): 24.4 (22.7–26.3) g | percentage of cells in sub-G1 phase compared to control [8]: significantly increased | G1-phase population compared to control [8]: significantly increased | apoptosis by DNA fragmentation analysis [9]: induced apoptosis | HIF1α and VEGF expression [10]: inhibited | cyclin D1 expression [10]: decrease | level of 89 kDa cleaved PARP [10]: increased | levels of phospho-Bad and procaspase 3 [10]: decreased | phosphorylation of Akt, p70S6K, S6 and GSK3β [10]: suppressed | apoptosis by DNA fragmentation analysis [11]: induced apoptosis

O=C(NOCC1CC1)c1ccc(F)c(F)c1Nc1ccc(I)cc1Cl [CI-1040]
toxicities in patients [13]: mild or moderate toxicities
